According to publication PMC6220894 (Food and chemical toxicology : an international journal …, 2018):
Read-outs that look alike come from different tables or passages of the source.

Key:
[1] = tested on: Salmonella typhimurium TA 1535; format: cell-based; details: pre-incubation
CYP1A2 or CYP3A4 = assay: CYP mRNA induction in human hepatocytes, isoform not given; format: in vitro ADME; details: 0.3 µM; one donor; isoform not stated
hERG = hERG (Homo sapiens, UniProt Q12809); format: cell-based
CYP3A4 = assay: CYP mRNA induction in human hepatocytes; format: in vitro ADME; details: 0.3, 3, 30 µM; 72 hours; 3 donors
[2] = tested on: Salmonella typhimurium TA 98; assay: Ames bacterial reverse mutation assay, plate incorporation method; format: cell-based
plasma protein [3] = details: human plasma, mean ± SE
[4] = Red blood cell distribution in whole blood; format: in vitro ADME; details: male, Sprague-Dawley, rat, whole blood (EDTA)
[5] = tested on: Salmonella typhimurium TA 98; assay: Ames bacterial reverse mutation assay, pre-incubation method; format: cell-based
hypertension = details: mice; ref Wu et al., 2016; cited from earlier work
[6] = Stability in human whole blood; format: in vitro ADME; details: 37°C, no increase in salicylic acid
in vitro = details: both, human, plasma (pooled), pH 7.4
[7] = Plasma protein binding by equilibrium dialysis; format: in vitro ADME; details: male, Sprague-Dawley, rat, plasma, pH 7.4
plasma protein [8] = assay: Plasma protein binding by equilibrium dialysis; format: in vitro ADME; details: rat plasma, mean ± SE
CYP1A2 = assay: CYP mRNA induction in human hepatocytes; format: in vitro ADME; details: 0.3, 3, 30 µM; 72 hours; 3 donors
[9] = tested on: cryopreserved human hepatocytes; assay: Cytotoxicity; format: cell-based; details: 72 hours
Outline: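 Cryopreserved hepatocytes from three donors (1 male, 2 female, Caucasian, 43–59 y) were thawed, plated at 0.15 million cells/well on collagen-coated plates at 37°C in 5% CO2, medium-changed after 2–4 h attachment, and recovered overnight. Cells were exposed to 0.3, 3 or 30 µM test compound or 0.1% DMSO vehicle for 72 h, with medium renewed daily. MTS conversion to formazan was then read, in triplicate.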

[10] = Stability in rabbit plasma; format: in vitro ADME
[11] = tested on: Salmonella typhimurium TA 100; format: cell-based; details: plate incorporation
memory deficits = details: mouse model of Alzheimer's disease; ref Davies et al., 2011; cited from earlier work
[12] = Stability in rabbit whole blood; format: in vitro ADME
[13] = tested on: Salmonella typhimurium TA 100; format: cell-based; details: pre-incubation
CYP2B6 = assay: CYP mRNA induction in human hepatocytes; format: in vitro ADME; details: 0.3, 3, 30 µM; 72 hours; 3 donors
[14] = −S9, 0.05 mg/plate as printed (third dose row)
[15] = +S9, 0.05 mg/plate as printed (third dose row)

hERG, sequence (Q12809 whole entry): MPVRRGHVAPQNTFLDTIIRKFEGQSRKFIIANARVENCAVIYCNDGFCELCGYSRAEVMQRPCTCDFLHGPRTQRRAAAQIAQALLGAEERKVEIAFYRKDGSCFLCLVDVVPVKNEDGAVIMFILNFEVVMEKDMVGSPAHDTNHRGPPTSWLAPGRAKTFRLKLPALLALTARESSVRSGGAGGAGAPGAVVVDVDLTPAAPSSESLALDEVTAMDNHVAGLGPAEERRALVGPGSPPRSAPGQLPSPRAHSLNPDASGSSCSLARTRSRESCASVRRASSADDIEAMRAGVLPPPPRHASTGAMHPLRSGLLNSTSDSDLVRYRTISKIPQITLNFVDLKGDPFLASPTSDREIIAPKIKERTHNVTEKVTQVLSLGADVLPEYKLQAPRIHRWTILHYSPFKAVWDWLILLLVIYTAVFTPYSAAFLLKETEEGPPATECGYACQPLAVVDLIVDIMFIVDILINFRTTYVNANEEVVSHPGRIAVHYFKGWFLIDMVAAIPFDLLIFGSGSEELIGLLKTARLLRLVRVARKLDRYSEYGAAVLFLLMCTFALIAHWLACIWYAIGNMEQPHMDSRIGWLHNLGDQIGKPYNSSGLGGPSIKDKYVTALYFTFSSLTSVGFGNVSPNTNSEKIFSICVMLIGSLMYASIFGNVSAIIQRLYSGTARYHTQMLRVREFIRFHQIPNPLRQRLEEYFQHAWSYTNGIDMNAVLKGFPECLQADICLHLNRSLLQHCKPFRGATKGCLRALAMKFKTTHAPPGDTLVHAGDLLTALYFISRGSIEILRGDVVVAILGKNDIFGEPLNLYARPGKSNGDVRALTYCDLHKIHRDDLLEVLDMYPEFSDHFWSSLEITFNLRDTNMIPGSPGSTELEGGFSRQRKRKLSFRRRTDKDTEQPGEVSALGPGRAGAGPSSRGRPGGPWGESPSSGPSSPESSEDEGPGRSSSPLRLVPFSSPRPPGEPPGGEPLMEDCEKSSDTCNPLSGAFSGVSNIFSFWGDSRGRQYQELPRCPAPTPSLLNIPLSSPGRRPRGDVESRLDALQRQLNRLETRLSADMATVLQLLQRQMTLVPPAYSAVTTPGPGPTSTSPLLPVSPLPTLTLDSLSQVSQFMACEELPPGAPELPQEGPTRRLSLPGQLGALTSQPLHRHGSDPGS

CC(=O)O.NCc1ccccc1O [2-HOBA, 2-Hydroxybenzylamine acetate]
Mean plate counts (revertant colonies) ([1]; +S9, 0.05 mg/plate): 12.0±2.0 | Mean plate counts (revertant colonies) ([1]; +S9, 0.15 mg/plate): 12.0±1.0 | Mean plate counts (revertant colonies) ([1]; +S9, 0.5 mg/plate): 14.3±2.1 | Mean plate counts (revertant colonies) ([1]; +S9, 1.5 mg/plate): 12.3±0.6 | Mean plate counts (revertant colonies) ([1]; +S9, 5 mg/plate): 11.7±2.1 | Change in revertant colony counts vs negative control (mutagenicity) ([1]; +S9 and −S9, all dose levels): No changes in revertant colony counts were observed | Mean plate counts (revertant colonies) ([1]; −S9, 0.05 mg/plate): 12.7±1.5 | Mean plate counts (revertant colonies) [1, 14]: 12.0±1.0 | Mean plate counts (revertant colonies) ([1]; −S9, 0.15 mg/plate): 11.7±1.5 | Mean plate counts (revertant colonies) ([1]; −S9, 1.5 mg/plate): 11.3±1.5 | Mean plate counts (revertant colonies) ([1]; −S9, 5 mg/plate): 12.0±1.7 | percent induction relative to positive control induction level (CYP1A2 or CYP3A4): less than 5 % of positive control | IC50 (hERG): > 100 µM | Inhibition of hERG current (hERG; 0.1 µM): no inhibition | Inhibition of hERG current (hERG; 1 µM, mean ± SE): 3.0 ± 0.5 % inhibition | Inhibition of hERG current (hERG; 10 µM, mean ± SE): 9.7 ± 1.8 % inhibition | Inhibition of hERG current (hERG; 100 µM, mean ± SE): 29.1 ± 1.3 % inhibition | CYP3A4 mRNA induction (concentration-dependent >2-fold increase) (CYP3A4): no evidence of mRNA induction | Mean plate counts (revertant colonies) ([2]; +S9, 0.05 mg/plate): 20.7±1.2 | Mean plate counts (revertant colonies) [2, 15]: 20.7±1.2 | Mean plate counts (revertant colonies) ([2]; +S9, 0.15 mg/plate): 21.0±3.0 | Mean plate counts (revertant colonies) ([2]; +S9, 1.5 mg/plate): 21.3±1.5 | Mean plate counts (revertant colonies) ([2]; +S9, 5 mg/plate): 22.0±2.0 | Change in revertant colony counts vs negative control (mutagenicity) ([2]; +S9 and −S9, all dose levels): No changes in revertant colony counts were observed | Mean plate counts (revertant colonies) ([2]; −S9, 0.05 mg/plate): 19.7±1.5 | Mean plate counts (revertant colonies) [2, 14]: 22.0±3.6 | Mean plate counts (revertant colonies) ([2]; −S9, 0.15 mg/plate): 20.0±1.0 | Mean plate counts (revertant colonies) ([2]; −S9, 1.5 mg/plate): 21.3±1.5 | Mean plate counts (revertant colonies) ([2]; −S9, 5 mg/plate): 21.0±2.0 | fb (bound fraction) (plasma protein [3]; 1 µM): 0.079 ± 0.023 | fb (bound fraction) (plasma protein [3]; 10 µM): 0.140 ± 0.022 | Kp at 2 h, 1 µM [4]: 0.72 ± 0.1 | Kp at 2 h, 10 µM [4]: 0.78 | blood plasma ratio at 2 h, 1 µM [4]: 0.87 ± 0.05 | blood plasma ratio at 2 h, 10 µM [4]: 0.9 | Mean plate counts (revertant colonies) ([5]; +S9, 0.05 mg/plate): 25.7±3.1 | Mean plate counts (revertant colonies) ([5]; +S9, 0.15 mg/plate): 23.7±2.5 | Mean plate counts (revertant colonies) ([5]; +S9, 0.5 mg/plate): 24.3±2.1 | Mean plate counts (revertant colonies) ([5]; +S9, 1.5 mg/plate): 25.7±3.1 | Mean plate counts (revertant colonies) ([5]; +S9, 5 mg/plate): 22.3±3.2 | Change in revertant colony counts vs negative control (mutagenicity) ([5]; +S9 and −S9, all dose levels): No changes in revertant colony counts were observed | Mean plate counts (revertant colonies) ([5]; −S9, 0.05 mg/plate): 20.0±1.0 | Mean plate counts (revertant colonies) [5, 14]: 20.7±2.1 | Mean plate counts (revertant colonies) ([5]; −S9, 0.15 mg/plate): 16.7±1.5 | Mean plate counts (revertant colonies) ([5]; −S9, 1.5 mg/plate): 22.3±3.2 | Mean plate counts (revertant colonies) ([5]; −S9, 5 mg/plate): 23.0±1.0 | hypertension (hypertension): improved hypertension | metabolism in whole blood [6]: some 2-HOBA metabolism was observed | fraction unbound at 4 h, 1 µM (in vitro): 0.921 ± 0.024 | fraction unbound at 4 h, 10 µM (in vitro): 0.86 | fraction unbound at 4 h, 1 µM [7]: 0.76 ± 0.051 | fraction unbound at 4 h, 10 µM [7]: 0.951 | fb (bound fraction) (plasma protein [8]; 1 µM): 0.240 ± 0.051 | fb (bound fraction) (plasma protein [8]; 10 µM): 0.049 ± 0.029 | CYP1A2 mRNA induction (concentration-dependent >2-fold increase) (CYP1A2): no evidence of mRNA induction | % formazan absorbance relative to vehicle ([9]; all concentrations (0.3, 3, 30 µM), any donor): ≥ 94% | Formazan absorbance ([9]; donor 1, 0.3 µM): 0.82 | Formazan absorbance (% of vehicle) ([9]; donor 1, 0.3 µM): 117 % of vehicle | Formazan absorbance ([9]; donor 1, 3 µM): 0.81 | Formazan absorbance (% of vehicle) ([9]; donor 1, 3 µM): 115 % of vehicle | Formazan absorbance ([9]; donor 1, 30 µM): 0.75 | Formazan absorbance (% of vehicle) ([9]; donor 1, 30 µM): 107 % of vehicle | Formazan absorbance ([9]; donor 2, 0.3 µM): 0.37 | Formazan absorbance (% of vehicle) ([9]; donor 2, 0.3 µM): 94 % of vehicle | Formazan absorbance ([9]; donor 2, 3 µM): 0.38 | Formazan absorbance (% of vehicle) ([9]; donor 2, 3 µM): 96 % of vehicle | Formazan absorbance ([9]; donor 2, 30 µM): 0.39 | Formazan absorbance (% of vehicle) ([9]; donor 2, 30 µM): 100 % of vehicle | Formazan absorbance ([9]; donor 3, 0.3 µM): 0.64 | Formazan absorbance (% of vehicle) ([9]; donor 3, 0.3 µM): 99 % of vehicle | Formazan absorbance ([9]; donor 3, 3 µM): 0.66 | Formazan absorbance (% of vehicle) ([9]; donor 3, 3 µM): 102 % of vehicle | Formazan absorbance ([9]; donor 3, 30 µM): 0.67 | Formazan absorbance (% of vehicle) ([9]; donor 3, 30 µM): 104 % of vehicle | Formazan absorbance ([9]; mean of 3 donors, 0.3 µM): 0.61 | Formazan absorbance (% of vehicle) ([9]; mean of 3 donors, 0.3 µM): 103 % of vehicle | Formazan absorbance ([9]; mean of 3 donors, 3 µM): 0.62 | Formazan absorbance (% of vehicle) ([9]; mean of 3 donors, 3 µM): 104 % of vehicle | Formazan absorbance ([9]; mean of 3 donors, 30 µM): 0.61 | Formazan absorbance (% of vehicle) ([9]; mean of 3 donors, 30 µM): 103 % of vehicle | fraction metabolized ([10]; within 30 min): more than 60% | fraction metabolized ([10]; within 2 hours): nearly all | Mean plate counts (revertant colonies) ([11]; +S9, 0.05 mg/plate): 106.3±1.5 | Mean plate counts (revertant colonies) [11, 15]: 96.3±5.1 | Mean plate counts (revertant colonies) ([11]; +S9, 0.15 mg/plate): 104.7±8.1 | Mean plate counts (revertant colonies) ([11]; +S9, 1.5 mg/plate): 106.7±6.1 | Mean plate counts (revertant colonies) ([11]; +S9, 5 mg/plate): 101.3±4.2 | Change in revertant colony counts vs negative control (mutagenicity) ([11]; +S9 and −S9, all dose levels): No changes in revertant colony counts were observed | Mean plate counts (revertant colonies) ([11]; −S9, 0.05 mg/plate): 90.3±1.5 | Mean plate counts (revertant colonies) [11, 14]: 100.0±9.2 | Mean plate counts (revertant colonies) ([11]; −S9, 0.15 mg/plate): 105.3±8.3 | Mean plate counts (revertant colonies) ([11]; −S9, 1.5 mg/plate): 101.3±3.2 | Mean plate counts (revertant colonies) ([11]; −S9, 5 mg/plate): 100.7±2.1 | memory deficits (memory deficits): protection from memory deficits | stability in the presence of semicarbazide ([12]; rabbit blood fortified with semicarbazide (100 µm)): prevented the degradation of 2-HOBA | time until undetectable ([12]; rabbit whole blood, 1 µM, 37°C): ≤ 2 h | fraction metabolized ([12]; rabbit whole blood, within 30 min): more than 60% | fraction metabolized ([12]; rabbit whole blood, within 2 hours): nearly all | Mean plate counts (revertant colonies) ([13]; +S9, 0.05 mg/plate): 114.7±12.9 | Mean plate counts (revertant colonies) ([13]; +S9, 0.15 mg/plate): 120.7±7.6 | Mean plate counts (revertant colonies) ([13]; +S9, 0.5 mg/plate): 119.3±7.6 | Mean plate counts (revertant colonies) ([13]; +S9, 1.5 mg/plate): 112.0±7.2 | Mean plate counts (revertant colonies) ([13]; +S9, 5 mg/plate): 114.0±12.5 | Change in revertant colony counts vs negative control (mutagenicity) ([13]; +S9 and −S9, all dose levels): No changes in revertant colony counts were observed | Mean plate counts (revertant colonies) ([13]; −S9, 0.05 mg/plate): 98.7±2.3 | Mean plate counts (revertant colonies) [13, 14]: 103.7±1.5 | Mean plate counts (revertant colonies) ([13]; −S9, 0.15 mg/plate): 96.7±6.1 | Mean plate counts (revertant colonies) ([13]; −S9, 1.5 mg/plate): 94.7±4.2 | Mean plate counts (revertant colonies) ([13]; −S9, 5 mg/plate): 105.3±6.1 | CYP2B6 mRNA induction (concentration-dependent >2-fold increase) (CYP2B6): no evidence of mRNA induction
